Structures are written as SMILES. Values after ≈ are worked out from the molar mass of the structure shown. Active and inactive are the calls of the source. The calls are words filed in the database; no cut-off is given here. Some results are limits rather than exact numbers.

Data set [1] deals with Glycogen synthase kinase-3 beta (Homo sapiens, UniProt P49841). As to the kind of experiment: Inhibition of GSK3-beta.
Data set [2] in a line: Solubility at pH 7.4. The format is physicochemical. The conditions noted are these: buffer.
The nature of data set [3]: Cmax in ovariectomized rat at 10 mg/kg, po. The format is ADME, organism-based. Set-up: dose 10 mg/kg, route oral. The conditions noted are these: female, in vivo. The method in brief: (§1)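 Single oral dose given to ovariectomized rats at 10 mg/kg in 2% MC/0.5% T80 vehicle. Plasma drug concentration was followed over time, and PK parameters were derived from the concentration-time curve.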

The nature of data set [4]: Metabolic stability in rat liver microsomes assessed as half life at 1 uM. The format is ADME, Microsome. Background: Microsomes from liver hold many membrane-bound enzymes, among them those of drug oxidation.
Data set [5] is filed under the species Mus musculus. As to the kind of experiment: Increase in trabecular bone formation rate in wild type mouse measured after 7 days. The format is functional, organism-based. The conditions noted are these: Trabecula.
The subject of data set [6] is Rattus norvegicus. The data set is described as follows: Increase in trabecular bone formation rate in ovariectomized rat measured at 0.3 mg/kg, po once daily after 28 days. It counts as functional, organism-based. Set-up: dose 0.3 mg/kg. Conditions: Trabecula. In a few lines: (§2)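 Ovariectomized rats dosed orally once daily for 28 days at four dose levels; vehicle 0.5% methylcellulose/2% Tween-80. Trabecular bone formation rate in the tibia determined at end of in-life phase. Positive control hPTH given sc.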

Data set [7] in a line: AUC (0 to infinity) in ovariectomized rat at 10 mg/kg, po. The format is ADME, organism-based. Conditions: female, plasma. Set-up: time infinity, dose 10 mg/kg, route oral. The method in brief: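 Single oral dose in ovariectomized rats, vehicle 2% MC/0.5% Tween-80. Plasma drug concentration followed over time; AUC0-∞ taken from the plasma concentration-time curve.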
A short description of data set [8]: Membrane permeability by PAMPA. Conditions: read-out: permeability. The format is ADME. On the technique in general: The PAMPA barrier holds no transporters, so it reflects passive diffusion.
Data set [9] in a line: Plasma clearance in ovariectomized rat at 2 mg/kg, iv. It counts as ADME, organism-based. Set-up: dose 2 mg/kg, route intravenous. Conditions: female. In a few lines: (§3)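 Ovariectomized rats received a single intravenous dose of 2.0 mg/kg in DMSO vehicle. Plasma drug concentration-time curves gave the PK parameters.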
Data set [10] is described as follows: Volume of distribution at steady state in ovariectomized rat at 2 mg/kg, iv. It counts as ADME, organism-based. Set-up: dose 2 mg/kg, route intravenous. The conditions noted are these: female, in vivo, read-out: Vdss. The method in brief: as §3
In data set [11] the test system is Rattus norvegicus. As to the kind of experiment: Increase in trabecular bone formation rate in once daily po dosed ovariectomized rat measured after 28 days. The format is functional, organism-based. Conditions: Trabecula. In a few lines: as §2
For data set [12], the species on record is Mus musculus. As to the kind of experiment: Increase in trabecular bone formation rate in Dkk1 knockout mouse measured after 7 days. The format is functional, organism-based. The conditions noted are these: Trabecula.
Data set [13] is described as follows: Half life in ovariectomized rat plasma at 10 mg/kg, po. The conditions noted are these: female. Set-up: dose 10 mg/kg, route oral. The format is ADME, organism-based. The method in brief:
as §1

The nature of data set [14]: AUC (0 to infinity) in ovariectomized rat at 2 mg/kg, iv. The format is ADME, organism-based. Set-up: time infinity, dose 2 mg/kg, route intravenous. Conditions: female, plasma. In a few lines:
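Single intravenous dose in ovariectomized rats, vehicle DMSO. Plasma drug concentration followed over time; AUC0-∞ taken from the plasma concentration-time curve.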

Data set [15] is described as follows: Half life in ovariectomized rat plasma at 2 mg/kg, iv. The format is ADME, organism-based. Set-up: dose 2 mg/kg, route intravenous. The conditions noted are these: female. In a few lines:
as §3

The nature of data set [16]: Tmax in ovariectomized rat at 10 mg/kg, po. It counts as ADME, organism-based. Set-up: dose 10 mg/kg, route oral. The conditions noted are these: female, in vivo. The method in brief:
as §1

Data set [17] is described as follows: Oral bioavailability in ovariectomized rat at 10 mg/kg. The format is ADME, organism-based. Conditions: female, in vivo. In a few lines: as §1

Chain of Glycogen synthase kinase-3 beta (P49841 whole entry): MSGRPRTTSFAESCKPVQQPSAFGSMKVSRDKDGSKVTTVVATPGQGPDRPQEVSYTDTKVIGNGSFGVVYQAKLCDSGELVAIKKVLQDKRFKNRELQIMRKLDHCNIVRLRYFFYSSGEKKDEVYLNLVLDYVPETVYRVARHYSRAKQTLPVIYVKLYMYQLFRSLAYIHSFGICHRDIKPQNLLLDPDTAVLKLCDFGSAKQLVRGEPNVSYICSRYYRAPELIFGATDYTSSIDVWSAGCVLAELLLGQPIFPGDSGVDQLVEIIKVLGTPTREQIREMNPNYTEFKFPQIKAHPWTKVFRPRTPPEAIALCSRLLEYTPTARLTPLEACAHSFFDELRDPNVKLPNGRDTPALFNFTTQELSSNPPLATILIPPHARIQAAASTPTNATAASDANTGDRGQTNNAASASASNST

For `Cc1ccc(-c2ccnc(N(C)c3ccc(S(N)(=O)=O)cc3)n2)s1`, the IC50 in [1] amounted to 65 µM. In data set [2], this compound had a solubility of 15 µg/mL (≈ 41.6 µM).

As to `Cc1ccc(-c2ccnc(Nc3ccc(S(N)(=O)=O)cc3)n2)s1`, in [1], the IC50 came out at 0.2 µM. Besides, the solubility in data set [2] turned out to be 8 µg/mL (≈ 23.1 µM).

Regarding `NS(=O)(=O)c1ccc(Nc2nccc(-c3ccc4ccccc4c3)n2)cc1`, 0.31 µM corresponded to half-maximal inhibition in [1] (IC50). This compound also showed a solubility in data set [2] below 0.1 µg/mL.

Turning to `NCC1CCN(c2nccc(-c3ccc4ccccc4c3)n2)CC1`, in data set [3], the peak level (Cmax) was 277 ng/mL. Moreover, the half-inhibitory concentration (IC50) in data set [1] was above 100 µM. Further, in data set [4], the half-life at 1 µM was above 0.5 h. Besides, the result in [5] and in data set [6] was Active. The figures for the AUC(0-inf) in data set [7] and in data set [14] were 3990 ng·h/mL and 1030 ng·h/mL, respectively. Moreover, the Papp in data set [8] was 5.9 ×10⁻⁶ cm/s. Moreover, the clearance in [9] was 32 mL/min/kg. For the same compound, the Vd in [10] was determined as 22 L/kg. The Activity result in [11] is “Dose-dependent effect”. In addition, in data set [12], the outcome was inactive. Moreover, the figures for the half-life in [13] and in data set [15] were 5.6 h and 8.2 h, respectively. Also, the Tmax in data set [16] turned out to be 4.7 h. Besides, in data set [17], the bioavailability stood at 78%. Moreover, the solubility in data set [2] is 65 µg/mL (≈ 204 µM).

Take `CC(=O)NCC1CCN(c2nccc(-c3ccc4ccccc4c3)n2)CC1`: the IC50 in [1] is above 10 µM. In [2], this compound showed a solubility of 1 µg/mL (≈ 2.77 µM).

Consider `NC1CCN(c2nccc(-c3ccc4ccccc4c3)n2)CC1`, for which, in [1], the 50% inhibitory concentration (IC50) was above 50 µM. In addition, the solubility in data set [2] is above 100 µg/mL.

Broadly, the IC50 is the concentration needed to halve the response being measured. The low end stands for greater potency in that assay, the high end for weaker potency in that assay. Usually solubility stands for the dissolved amount per volume that the medium holds. A lower solubility goes with little dissolved substance. A word on the Cmax: it is the maximum level reached in the sampled fluid or tissue. A word on the half-life: it is how long it takes for the measured level to halve. By AUC(0-inf) is commonly meant total exposure, with the tail of the curve extrapolated. Usually clearance stands for the volume of plasma or blood freed of the substance per unit of time. For orientation: Tmax means the time at which the peak concentration occurs. One may read the bioavailability as the share of a dose that reaches the circulation, judged against a reference dose that is usually intravenous. Read a high bioavailability as good availability.

The values are drawn from ChEMBL document CHEMBL1156130, “(1-(4-(Naphthalen-2-yl)pyrimidin-2-yl)piperidin-4-yl)methanamine: a wingless beta-catenin agonist that increases bone formation rate” (J Med Chem, 2009).
